Experimental data reported in ChEMBL document CHEMBL4400522, “Chikungunya virus inhibition by synthetic coumarin-guanosine conjugates” (Eur J Med Chem, 2019).

Experiments:
Chikungunya virus [1] = assay: Antiviral activity against Chikungunya virus 899 infected in African green monkey Vero A cells assessed as inhibition of viral RNA replication by RT-qPCR analysis; format: functional, organism-based; settings: Chikungunya virus, 899, Vero
Chikungunya virus [2] = assay: Antiviral activity against Chikungunya virus infected in African green monkey Vero cells assessed as reduction in virus-induced cytopathic effect after 7 days by MTS assay; format: functional, organism-based; settings: 168 h
[3] = Selectivity index, ratio of CC50 for African green monkey Vero cells to EC50 for chikungunya virus infected in African green monkey Vero E6 cells; format: toxicity, Vero C1008; settings: read-out: Ratio CC50/EC50
[4] = Cytotoxicity against African green monkey Vero A cells by MTS assay; format: cell-based; settings: chlorocebus aethiops
Method in brief: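 Host-cell metabolism in Vero subtype A cells was measured by MTS read-out. CC50 is the concentration reducing host-cell metabolism by 50%. It was determined only for selected conjugates.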

[5] = Selectivity index, ratio of CC50 for African green monkey Vero A cells to EC50 for chikungunya virus 899 infected in African green monkey Vero A cells; format: toxicity; settings: read-out: Ratio CC50/EC50
[6] = Lipophilicity, log P of the compound; format: physicochemical; settings: octanol/water
Chikungunya virus [7] = assay: Antiviral activity against Chikungunya virus infected in African green monkey Vero E6 cells assessed as reduction in virus-induced cytopathic effect; format: functional, organism-based; settings: Vero C1008
[8] = Selectivity index, ratio of CC50 for African green monkey Vero E6 cells to EC50 for chikungunya virus infected in African green monkey Vero cells; format: toxicity, Vero C1008; settings: read-out: Ratio CC50/EC50
[9] = Aqueous solubility of the compound measured per 100 ml; format: physicochemical; settings: buffer

Nc1nc(SCc2cc3cc(Br)ccc3oc2=O)c2nc(SCc3ccccc3)n([C@@H]3O[C@H](CO)[C@@H](O)[C@H]3O)c2n1
EC50 (Chikungunya virus [1]): > 152 µM

C=C(C)[C@@]12OC3(c4ccccc4)O[C@@H]1[C@@H]1[C@@H]4O[C@]4(CO)[C@@H](O)[C@@]4(O)[C@@H](C=C(C)[C@@H]4O)[C@@]1(O3)[C@H](C)[C@@H]2OC(=O)C(C)CCCCCCCC (stereo partly specified)
EC50 (Chikungunya virus [2]): 0.6 µM
selectivity ratio [3]: 71.7

Cc1ccc2oc(=O)c(CSc3nc(N)nc4c3nc(SCc3cc5cc(C)ccc5oc3=O)n4[C@@H]3O[C@H](CO)[C@@H](O)[C@H]3O)cc2c1
EC50 (Chikungunya virus [1]): 40.9 µM
CC50 [4]: 81.3 µM
selectivity ratio [5]: 1.98
logP [6]: 3.22

Nc1nc(SCc2cc3cc(Cl)ccc3oc2=O)c2nc(SCc3ccccc3)n([C@@H]3O[C@H](CO)[C@@H](O)[C@H]3O)c2n1
EC50 (Chikungunya virus [1]): > 163 µM

Nc1nc(SCc2cc3ccccc3oc2=O)c2nc(SCc3cccc4ccccc34)n([C@@H]3O[C@H](CO)[C@@H](O)[C@H]3O)c2n1
EC50 (Chikungunya virus [1]): > 159 µM

COc1ccc2oc(=O)c(CSc3nc(N)nc4c3nc(SCc3ccccc3)n4[C@@H]3O[C@H](CO)[C@@H](O)[C@H]3O)cc2c1
EC50 (Chikungunya virus [1]): > 164 µM
logP [6]: 2.78

CSc1nc2c(SCc3cc4cc(C)ccc4oc3=O)nc(N)nc2n1[C@@H]1O[C@H](CO)[C@@H](O)[C@H]1O
EC50 (Chikungunya virus [1]): > 194 µM

Nc1nc2c(nc(SCc3ccccc3)n2[C@@H]2O[C@H](CO)[C@@H](O)[C@H]2O)c(=S)[nH]1
EC50 (Chikungunya virus [1]): > 237 µM

Nc1nc(SCc2cc3ccccc3oc2=O)c2nc(SCc3ccccc3)n([C@@H]3O[C@H](CO)[C@@H](O)[C@H]3O)c2n1
EC50 (Chikungunya virus [1]): > 173 µM

Nc1nc(SCc2cc3ccccc3oc2=O)c2nc(SCc3cc4ccccc4oc3=O)n([C@@H]3O[C@H](CO)[C@@H](O)[C@H]3O)c2n1
EC50 (Chikungunya virus [1]): > 154 µM

Nc1nc2c(nc(SCc3cccc4ccccc34)n2[C@@H]2O[C@H](CO)[C@@H](O)[C@H]2O)c(=S)[nH]1
EC50 (Chikungunya virus [1]): > 212 µM

CSCc1cc2ccccc2oc1=O
EC50 (Chikungunya virus [1]): > 485 µM

Nc1nc(SCc2cc3cc(F)ccc3oc2=O)c2nc(SCc3cc4cc(F)ccc4oc3=O)n([C@@H]3O[C@H](CO)[C@@H](O)[C@H]3O)c2n1
EC50 (Chikungunya virus [1]): > 146 µM

COc1cccc2cc(CSc3nc(N)nc4c3nc(SCc3cc5cccc(OC)c5oc3=O)n4[C@@H]3O[C@H](CO)[C@@H](O)[C@H]3O)c(=O)oc12
EC50 (Chikungunya virus [1]): 10.3 µM
CC50 [4]: 96.5 µM
selectivity ratio [5]: 9.37
logP [6]: 2.97

Nc1nc2c(nc(S)n2[C@@H]2O[C@H](CO)[C@@H](O)[C@H]2O)c(=S)[nH]1
EC50 (Chikungunya virus [1]): > 302 µM
logP [6]: -0.13

Nc1nc(SCc2cc3cc(Br)ccc3oc2=O)c2nc(SCc3cc4cc(Br)ccc4oc3=O)n([C@@H]3O[C@H](CO)[C@@H](O)[C@H]3O)c2n1
EC50 (Chikungunya virus [1]): > 124 µM

CSc1nc2c(SCc3cc4cc(Br)ccc4oc3=O)nc(N)nc2n1[C@@H]1O[C@H](CO)[C@@H](O)[C@H]1O
EC50 (Chikungunya virus [1]): > 172 µM

CSc1nc2c(SCc3cc4ccccc4oc3=O)nc(N)nc2n1[C@@H]1O[C@H](CO)[C@@H](O)[C@H]1O
EC50 (Chikungunya virus [1]): > 198 µM

CCN1C(=O)CCSC1c1cc2cc(Cc3ccc4oc(C5SCCC(=O)N5CC)cc4c3)ccc2o1 (stereo unspecified)
EC50 (Chikungunya virus [7]): 1.9 µM
selectivity ratio [8]: 75

COc1cccc2cc(CSc3nc(N)nc4c3nc(SC)n4[C@@H]3O[C@H](CO)[C@@H](O)[C@H]3O)c(=O)oc12
EC50 (Chikungunya virus [1]): > 188 µM

COc1ccc2oc(=O)c(CSc3nc(N)nc4c3nc(SCc3cccc5ccccc35)n4[C@@H]3O[C@H](CO)[C@@H](O)[C@H]3O)cc2c1
EC50 (Chikungunya virus [1]): 13.9 µM
CC50 [4]: > 227 µM
selectivity ratio [5]: > 16.3
logP [6]: 3.77

Nc1nc(SCc2cc3cc(Cl)ccc3oc2=O)c2nc(SCc3cc4cc(Cl)ccc4oc3=O)n([C@@H]3O[C@H](CO)[C@@H](O)[C@H]3O)c2n1
EC50 (Chikungunya virus [1]): > 140 µM

CSc1nc2c(SCc3cc4cc(Cl)ccc4oc3=O)nc(N)nc2n1[C@@H]1O[C@H](CO)[C@@H](O)[C@H]1O
EC50 (Chikungunya virus [1]): > 186 µM

COc1ccc2oc(=O)c(CSc3nc(N)nc4c3nc(SCc3cc5cc(OC)ccc5oc3=O)n4[C@@H]3O[C@H](CO)[C@@H](O)[C@H]3O)cc2c1
solubility [9]: 7.2 mg
EC50 (Chikungunya virus [1]): 9.9 µM
CC50 [4]: > 212 µM
selectivity ratio [5]: > 21.7
logP [6]: 3.01
